What was measured:
Assay type in all cases: functional
SK-MEL-28 [1] = assay: Growth inhibition of human SK-MEL-28 cells after 48 hrs by SRB assay; details: SK-MEL-28, 48 h; for CC50: read-out: LC50 (the source's name)
Outline: (§1)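 Adherent NCI-60 lines grown in RPMI 1640 with 5% FBS, seeded at 5000–40,000 cells/well, and preincubated 24 h at 37 °C, 5% CO2. Compound, stocked in DMSO, given either once at 10^-5 M or at five 10-fold dilutions for 48 h. Cells fixed with cold TCA (final 10%), stained with 0.4% SRB, and read at 515 nm. GI50 taken as 50% reduction in net protein increase versus time-zero and control plates.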

OVCAR-4 [2] = assay: Growth inhibition of human OVCAR4 cells after 48 hrs by SRB assay; details: OVCAR-4, 48 h; outline: as §1
T47D = assay: Cytotoxicity against human T47D cells assessed as cell growth at 10^-7 M after 48 hrs by SRB assay; details: read-out: Activity
MDA-MB-231 = assay: Growth inhibition of human MDA-MB-231 cells after 48 hrs by SRB assay; details: MDA-MB-231, 48 h; outline: as §1
CAKI-1 = assay: Cytotoxicity against human Caki1 cells assessed as cell growth at 10^-7 M after 48 hrs by SRB assay; details: CAKI-1, 48 h, read-out: Activity
Outline: (§2)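 NCI-60 screen: lines kept in RPMI 1640 with 5% FBS, seeded at 5000–40,000 cells/well by doubling time, preincubated 24 h at 37 °C in 5% CO2. Time-zero plates TCA-fixed at drug addition. DMSO stocks diluted in medium, 48 h exposure. Fixation in cold TCA (final 10% adherent, 16% suspension), 0.4% SRB stain, solubilised in 10 mM Tris base, A515. Percent growth computed against control and time-zero.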

[3] = Cytotoxicity against human Hs 578T cells assessed as cell growth at 10^-4 M after 48 hrs by SRB assay; details: read-out: Activity
Outline: (§3)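 NCI-60 five-dose screen. Cells were grown in RPMI 1640 with 5% FBS and seeded at 5000–40,000 cells/well according to doubling time. They were pre-incubated 24 h at 37 °C in 5% CO₂, and time-zero (Tz) plates were TCA-fixed at drug addition. Five 10-fold dilutions of DMSO stock were applied for 48 h. Read-out was SRB staining, 515 nm absorbance, with percent growth calculated versus Tz and untreated control.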

MCF7 = assay: Cytotoxicity against human MCF7 cells assessed as cell growth at 10^-8 M after 48 hrs by SRB assay; details: MCF7, 48 h, read-out: Activity
[4] = Cytotoxicity against human […] cells assessed as cell growth at 10^-5 M after 48 hrs by SRB assay; details: RPMI8266, 48 h, read-out: Activity
DU-145 = assay: Cytotoxicity against human DU145 cells assessed as cell growth at 10^-7 M after 48 hrs by SRB assay; details: DU-145, 48 h, read-out: Activity; outline: as §2
HCC 2998 = assay: Cytotoxicity against human HCC2998 cells assessed as cell growth at 10^-5 M after 48 hrs by SRB assay; details: HCC 2998, 48 h, read-out: Activity; outline: as §3
MDA-MB-468 = assay: Growth inhibition of human MDA-MB-468 cells after 48 hrs by SRB assay; details: MDA-MB-468, 48 h; outline: as §1
NCI-H522 = assay: Cytotoxicity against human NCI-H522 cells assessed as cell growth at 10^-8 M after 48 hrs by SRB assay; details: NCI-H522, 48 h, read-out: Activity
SW-620 = assay: Cytotoxicity against human SW620 cells assessed as cell growth at 10^-8 M after 48 hrs by SRB assay; details: SW-620, 48 h, read-out: Activity
SK-OV-3 = assay: Growth inhibition of human SKOV3 cells after 48 hrs by SRB assay; details: SK-OV-3, 48 h; for CC50: read-out: LC50 (the source's name); outline: as §1
A498 = assay: Cytotoxicity against human A498 cells assessed as cell growth at 10^-4 M after 48 hrs by SRB assay; details: A498, 48 h, read-out: Activity; outline: as §2
SK-MEL-28 [5] = assay: Cytotoxicity against human SK-MEL-28 cells assessed as cell growth at 10^-5 M after 48 hrs by SRB assay; details: SK-MEL-28, 48 h, read-out: Activity
HCT-15 = assay: Cytotoxicity against human HCT15 cells assessed as cell growth at 10^-8 M after 48 hrs by SRB assay; details: HCT-15, 48 h, read-out: Activity; outline: as §3
HOP-62 = assay: Cytotoxicity against human HOP62 cells assessed as cell growth at 10^-8 M after 48 hrs by SRB assay; details: HOP-62, 48 h, read-out: Activity; outline: as §3
OVCAR-4 [6] = assay: Cytotoxicity against human OVCAR4 cells assessed as cell growth at 10^-7 M after 48 hrs by SRB assay; details: OVCAR-4, 48 h, read-out: Activity
M14 = assay: Growth inhibition of human M14 cells after 48 hrs by SRB assay; details: M14, 48 h; outline: as §1
786-0 = assay: Growth inhibition of human 786-0 cells after 48 hrs by SRB assay; details: 786-0, 48 h
Outline: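 Same 48 h NCI-60 five-dose SRB protocol. Adherent lines were fixed with cold TCA at 10% final; suspension lines such as CCRF-CEM were fixed with 16% final TCA. Stain was 0.4% SRB in 1% acetic acid for 10 min, solubilized in 10 mM Tris base and read at 515 nm. GI50 came from log concentration–growth curves, solving [(Ti−Tz)/(C−Tz)]×100 = 50.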

SF-268 [7] = assay: Cytotoxicity against human SF268 cells assessed as cell growth at 10^-8 M after 48 hrs by SRB assay; details: SF-268, 48 h, read-out: Activity
SF-268 [8] = assay: Cytotoxicity against human SF268 cells assessed as cell growth at 10^-5 M after 48 hrs by SRB assay; details: SF-268, 48 h, read-out: Activity
SR = assay: Cytotoxicity against human SR cells assessed as cell growth at 10^-5 M after 48 hrs by SRB assay; details: read-out: Activity
KM12 = assay: Growth inhibition of human KM12 cells after 48 hrs by SRB assay; details: KM12, 48 h; outline: as §1
BT-549 = assay: Cytotoxicity against human BT549 cells assessed as cell growth at 10^-6 M after 48 hrs by SRB assay; details: BT-549, 48 h, read-out: Activity; outline: as §2
OVCAR-5 = assay: Growth inhibition of human OVCAR5 cells after 48 hrs by SRB assay; details: OVCAR-5, 48 h; outline: as §1
HT-29 = assay: Cytotoxicity against human HT-29 cells assessed as cell growth at 10^-6 M after 48 hrs by SRB assay; details: HT-29, 48 h, read-out: Activity; outline: as §3

## COc1ccc(-c2nn3cc(-c4ccc(O)cc4O)nc3s2)cc1
SK-MEL-28 [1]
  GI50: 2.14 µM
  TGI: 12.4 µM
  CC50: > 100 µM
OVCAR-4 [2]
  GI50: 1.38 µM
  TGI: 3.39 µM
T47D
  growth at 0.1 µM: 89%
MDA-MB-231
  GI50: 1.37 µM
  TGI: 3.57 µM
CAKI-1
  growth at 0.1 µM: 90%
[3]
  growth at 100 µM: -1%
MCF7
  growth at 0.01 µM: 92%
[4]
  growth at 10 µM: 10%
DU-145
  growth at 0.1 µM: 96%
HCC 2998
  growth at 10 µM: 34%
MDA-MB-468
  GI50: 1.5 µM
  LC50: > 100 µM
  TGI: 17.6 µM
NCI-H522
  growth at 0.01 µM: 89%
SW-620
  growth at 0.01 µM: 97%
SK-OV-3
  GI50: 1.7 µM
  TGI: 3.62 µM
  CC50: 7.72 µM
A498
  growth at 100 µM: -37%
SK-MEL-28 [5]
  growth at 10 µM: 3%
HCT-15
  growth at 0.01 µM: 96%
HOP-62
  growth at 0.01 µM: 95%
OVCAR-4 [6]
  growth at 0.1 µM: 88%
M14
  GI50: 3.68 µM
  LC50 (concentration killing 50% of cells): > 100 µM
  TGI: 18.1 µM
786-0
  GI50: 1.72 µM
  TGI: 3.43 µM
SF-268 [7]
  growth at 0.01 µM: 97%
SF-268 [8]
  growth at 10 µM: 14%
SR
  growth at 10 µM: 6%
KM12
  Concentration killing 50% of cells (LC50): > 100 µM
  GI50: 3.61 µM
  TGI: > 100 µM
BT-549
  growth at 1 µM: 73%
OVCAR-5
  GI50: 3.43 µM
  LC50: > 100 µM
  TGI: > 100 µM
HT-29
  growth at 1 µM: 86%

## COc1ccc(-c2nn3cc(-c4cccc(N)c4)nc3s2)cc1
SK-MEL-28 [1]
  GI50: 3.76 µM
  TGI: 26 µM
  CC50: > 100 µM
OVCAR-4 [2]
  GI50: 1.54 µM
  TGI: 15.1 µM
OVCAR-4 [2]; read-out: LC50 (the source's name)
  CC50: > 100 µM
T47D
  growth at 0.1 µM: 86%
MDA-MB-231
  GI50: 1.58 µM
  LC50 (concentration killing 50% of cells present at time zero): > 100 µM
  TGI: 13.2 µM
CAKI-1
  growth at 0.1 µM: 76%
[3]
  growth at 100 µM: -10%
MCF7
  growth at 0.01 µM: 86%
[4]
  growth at 10 µM: 6%
DU-145
  growth at 0.1 µM: 103%
HCC 2998
  growth at 10 µM: 51%
MDA-MB-468
  GI50: 1.83 µM
  LC50: > 100 µM
  TGI: 9.32 µM
NCI-H522
  growth at 0.01 µM: 82%
SW-620
  growth at 0.01 µM: 95%
SK-OV-3
  GI50: 2.72 µM
  TGI: 10.8 µM
  CC50: 54.9 µM
A498
  growth at 100 µM: -67%
SK-MEL-28 [5]
  growth at 10 µM: 28%
HCT-15
  growth at 0.01 µM: 98%
HOP-62
  growth at 0.01 µM: 97%
OVCAR-4 [6]
  growth at 0.1 µM: 92%
M14
  GI50: 5.48 µM
  LC50 (concentration killing 50% of cells): 90.1 µM
  TGI: 24.5 µM
786-0
  GI50: 4.7 µM
  LC50: 42.9 µM
  TGI: 15.9 µM
SF-268 [7]
  growth at 0.01 µM: 100%
SF-268 [8]
  growth at 10 µM: 26%
SR
  growth at 10 µM: 26%
KM12
  Concentration killing 50% of cells (LC50): > 100 µM
  GI50: 5.34 µM
  TGI: 27.5 µM
BT-549
  growth at 1 µM: 87%
OVCAR-5
  GI50: 8.54 µM
  LC50: > 100 µM
  TGI: 47.1 µM
HT-29
  growth at 1 µM: 88%

— ChEMBL document CHEMBL2146441, “2,6-Disubstituted imidazo[2,1-b][1,3,4]thiadiazoles: search for anticancer agents” (2012)
